Results as given in PubChem BioAssay.
Inconclusive results are not listed.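 The calls were made as follows, unless noted: active = viability at or below 27.92% in each of two runs, the all-compound median minus 4 SD; inconclusive = no clear call, values can overlap the other calls; inactive = the rest.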

Columns and labels:
[1] = S. cerevisiae growth inhibition in permissive medium (OD615), pilot counter-assay for S. cerevisiae lifespan shortening project, permissive growth control (AID 705;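 active = growth inhibition above 25% in both replicates, a cutoff set 3 SD above the mean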); settings: OD615, 24 h, at 10 µM, active compounds read high
In short: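 System: S. cerevisiae with engineered DeaD lifespan system. Medium: SC raffinose/galactose permissive medium. Doses: single compound dose of 10 µM, 0.25% DMSO final. Schedule: 24 h exposure, 30 °C. Measured by: OD615 turbidity read. Read-out: growth inhibition.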

[2] = S. cerevisiae growth inhibition in restrictive medium, OD615, pilot screen, restrictive growth control, yeast lifespan reduction project (AID 706;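 active = growth inhibition above a set limit, 3 SD over mean compound inhibition, in both replicates, cut at about 43% in these data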;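 also: modified DeaD lifespan yeast strain shifted to restrictive glucose medium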); settings: OD615, 48 h, at 10 µM, active compounds read high
In short: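 Assay system – genetically modified Saccharomyces cerevisiae, DeaD replicative lifespan assay strain · Medium – CSMM-D glucose medium · Doses – 10 µM compound, 0.25% DMSO · Times – 4 h pre-incubation, 48 h exposure at 30 °C · Signal – optical density at 615 nm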

[3] = doxorubicin toxicity protection in MRP-1 cells – H69AR cells, CellTiter-Glo, duplicate, MRP-1 activator project, pilot screen (AID 807;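 active = viability increase at or above a cutoff of the median across tested compounds plus 3 SD, cut at about 8.5% in these data, passing the limit was not always enough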;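 also: compound pretreatment 18-22 h then 72 h combined with doxorubicin; 0% = doxorubicin alone and 100% = vehicle without doxorubicin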); settings: H69AR viability with doxorubicin, CellTiter-Glo luminescence; at 10 µM; active compounds read high
[4] = viability of HCT116 without oncogenic beta-catenin – human colon tumor cells, pilot screen (AID 823;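 active = cell viability at or below a set limit in both duplicate runs, the limit being the all-compound median minus 4 SD, cut at about 23% in these data, passing the limit was not always enough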;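 also: 0% = wells killed by 20 µM Hyamine and 100% = untreated DMSO cell wells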); settings: HCT116 beta-catenin knockout viability, CellTiter-Glo, 60 h; at 10 µM; active compounds read low
[5] = viability of PTEN-null HCT116 cells – cell-based, HCT116 clonal line, CellTiter-Glo, pilot screen (AID 824); settings: HCT116 PTEN-deleted viability, 60 h, at 10 µM, active compounds read low;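 also: 0% = 20 µM Hyamine control and 100% = vehicle cell control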
[6] = RAM pathway blockade in budding yeast – dse1pr::URA3 reporter, 5-FOA selection, pilot screen (AID 869;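 active = inhibition over a set limit, the all-compound mean plus 3 SD, in both replicate runs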;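 also: 0% = DMSO wells with no growth and 100% = 10 µM 1-NA-PP1 with full growth; RAM network block rescues cells from 5-FOA so hits raise OD615 growth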); settings: S. cerevisiae dse1pr::URA3 5-FOA growth, OD615, 2 d; at 10 µM; active compounds read high; strain carries analog-sensitive mutant Cbk1 kinase
[7] = RAM signaling pathway blockade in yeast – S. cerevisiae, Pdr1DBD-CYC8 efflux-inhibited sensitized strain, primary screen (AID 1298;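 active = RAM network inhibition above 8.4% in each of two replicates, 3 SD over the compound average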;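 also: 0% = DMSO untreated cells without growth and 100% = 10 µM 1-NA-PP1 full growth; higher means more yeast growth rescued from 5-FOA killing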); settings: S. cerevisiae cbk1-as DSE1-URA3 strain, 5-FOA growth OD615, 2 d; at 50 µM; active compounds read high

O=C(Nc1nc2c(Cl)ccc(Cl)c2s1)c1ccco1
inactive: growth inhibition [1] -22% | growth inhibition [2] -3.32% | viability increase [3] -6.22% | viability [4] 90.1% | viability [5] 85.2% | inhibition [6] 1.41% | RAM network inhibition [7] 2.84%

CCOc1ccc(C2c3c(oc4ccccc4c3=O)C(=O)N2c2ccccn2)cc1OC (configuration not stated)
inactive: growth inhibition [1] -15.4% | growth inhibition [2] -25.5% | viability increase [3] -4.13% | viability [4] 92.3% | viability [5] 96.2% | inhibition [6] 1.44% | RAM network inhibition [7] 1.32%

CCN1CCN(C(c2ccccc2)c2sc3nc(C)nn3c2O)CC1 (configuration not stated)
inactive: growth inhibition [1] 0.24% | growth inhibition [2] 1.3% | viability increase [3] -1.49% | viability [4] 102% | viability [5] 101% | inhibition [6] 1.31% | RAM network inhibition [7] 5.66%

C=CCc1ccccc1OCC(O)CN1CCN(c2ccccc2OC)CC1 (configuration not stated)
inactive: growth inhibition [1] -21.5% | growth inhibition [2] -25% | viability increase [3] -4.59% | viability [4] 56.3% | viability [5] 63.5% | inhibition [6] 1.39% | RAM network inhibition [7] 4.75%

O=C(CC12CC3CC(CC(C3)C1)C2)N1CCOCC1
inactive: growth inhibition [1] 6.71% | growth inhibition [2] 1.68% | viability increase [3] -0.17% | viability [4] 102% | viability [5] 102% | inhibition [6] 1.39% | RAM network inhibition [7] 7.72%

CCN1CCN(CC(=O)Nc2ccc(C)cc2C)C(=O)C1=O
inactive: growth inhibition [1] 2.74% | growth inhibition [2] -6.08% | viability increase [3] -0.23% | viability [4] 98% | viability [5] 97% | inhibition [6] 1.74% | RAM network inhibition [7] -0.71%

Cn1cnnc1SCc1ccc(C#N)cc1Cl
inactive: growth inhibition [1] -9.5% | growth inhibition [2] -15.1% | viability increase [3] 0.63% | viability [4] 99.7% | viability [5] 97.8% | inhibition [6] 0.175% | RAM network inhibition [7] 4.52%

COC(=O)c1c(NC(=O)CCN2CCOCC2)sc2c1CCCC2
inactive: growth inhibition [1] -1.47% | growth inhibition [2] -2.81% | viability increase [3] -6.91% | viability [4] 88.4% | viability [5] 89.7% | inhibition [6] 0.935% | RAM network inhibition [7] 4.32%

CCN1C(=O)c2ccc(-c3nc4ccccc4c(=O)o3)cc2C1=O
inactive: growth inhibition [1] -8.45% | growth inhibition [2] -0.43% | viability increase [3] -0.05% | viability [4] 99% | viability [5] 94.7% | inhibition [6] 1.71% | RAM network inhibition [7] 3.16%

O=C(NCc1ccc2c(c1)OCO2)c1nnc(Cc2ccc(Cl)cc2)o1
inactive: growth inhibition [1] -5.43% | growth inhibition [2] 4.12% | viability increase [3] 2.05% | viability [4] 103% | viability [5] 103% | inhibition [6] 2.2% | RAM network inhibition [7] 5.48%

CN(CCNC(=O)C1(O)c2ccccc2NC(=O)N1c1ccccc1)Cc1ccccc1 (configuration not stated)
inactive: growth inhibition [1] -15.6% | growth inhibition [2] -17.7% | viability increase [3] -2.03% | viability [4] 95.8% | viability [5] 93.2% | inhibition [6] 0.43% | RAM network inhibition [7] 2.02%

CCOc1ccc(N2CC(C(=O)NCCC3=CCCCC3)CC2=O)cc1 (configuration not stated)
inactive: growth inhibition [1] -1.23% | growth inhibition [2] -18.5% | viability increase [3] 0.15% | viability [4] 99.6% | viability [5] 93.8% | inhibition [6] 0.36% | RAM network inhibition [7] 3.96%

COc1ccc(C2CC(C(F)(F)F)n3ncc(C(=O)O)c3N2)cc1OC (configuration not stated)
inactive: growth inhibition [1] -0.77% | growth inhibition [2] -3% | viability increase [3] 0.06% | viability [4] 97.2% | viability [5] 97.9% | inhibition [6] 0.23% | RAM network inhibition [7] -0.41%

Nc1nonc1C(=O)NCCc1ccccc1
inactive: growth inhibition [1] -6.66% | growth inhibition [2] 6.3% | viability increase [3] -0.05% | viability [4] 116% | viability [5] 99.6% | inhibition [6] 0.71% | RAM network inhibition [7] -0.76%

CC(C)Cc1cc(C(=O)Nc2ccc(F)cc2F)no1
inactive: growth inhibition [1] -18.9% | growth inhibition [2] -23.4% | viability increase [3] 1.32% | viability [4] 100% | viability [5] 98.6% | inhibition [6] 0.505% | RAM network inhibition [7] 0.21%

C=C(C)c1cccc(C(C)(C)NC(=O)N2CCN(c3ccccn3)CC2)c1
inactive: growth inhibition [1] -11.1% | growth inhibition [2] 0.485% | viability increase [3] -0.48% | viability [4] 75.8% | viability [5] 89.6% | inhibition [6] 1.06% | RAM network inhibition [7] 1.43%

CCN1CCN(c2ncnc3c2sc2nc(N4CCOCC4)c4c(c23)CCC4)CC1
inactive: growth inhibition [1] -5.5% | growth inhibition [2] -14.1% | viability increase [3] -4.51% | viability [4] 85.1% | viability [5] 86.3% | inhibition [6] 0.195% | RAM network inhibition [7] 5.27%

COc1cc(/C=N/n2cnnc2)ccc1OC(=O)c1ccncc1
inactive: growth inhibition [1] -13.9% | growth inhibition [2] -15.2% | viability increase [3] -2.23% | viability [4] 92.9% | viability [5] 99.1% | inhibition [6] 1.43% | RAM network inhibition [7] 1.08%

Cc1ccc(C(=O)c2cc3c(cc2N)OCCO3)cc1
inactive: growth inhibition [1] -11.6% | growth inhibition [2] -21.8% | viability increase [3] -3.61% | viability [4] 91.2% | viability [5] 89.2% | inhibition [6] 0.27% | RAM network inhibition [7] 3.36%

O=C(O)c1c2c(nc3ccc(S(=O)(=O)N4CCC(C(=O)N5CCCCC5)CC4)cc13)CCCC2
inactive: growth inhibition [1] -3.06% | growth inhibition [2] -3.51% | viability increase [3] 0.51% | viability [4] 97.3% | viability [5] 92.8% | inhibition [6] 0.79% | RAM network inhibition [7] 1.98%

CCC(C)Sc1nnc(Cc2cc(=O)[nH]c(=O)[nH]2)n1-c1ccc(OC)cc1 (configuration not stated)
inactive: growth inhibition [1] 5.64% | growth inhibition [2] -6.83% | viability increase [3] -0.09% | viability [4] 104% | viability [5] 102% | inhibition [6] 0.295% | RAM network inhibition [7] 2.22%

CC(C)(C)n1nc2c(c1NC(=O)Cc1cccs1)CSC2
inactive: growth inhibition [1] -8.2% | growth inhibition [2] 12.2% | viability increase [3] -1.56% | viability [4] 93.8% | viability [5] 92.4% | inhibition [6] 0.95% | RAM network inhibition [7] 0.94%

Cc1cccc(NC(=O)COc2ccc(Br)cc2C)n1
inactive: growth inhibition [1] -4.42% | growth inhibition [2] 1.1% | viability increase [3] 1.07% | viability [4] 92.9% | viability [5] 90.5% | inhibition [6] 0.655% | RAM network inhibition [7] 5.6%

COc1ccc(C2SCC(C(=O)O)N2C(C)=O)cc1OC (configuration not stated)
inactive: growth inhibition [1] 0.095% | growth inhibition [2] 1.78% | viability increase [3] 0.1% | viability [4] 96.5% | viability [5] 102% | inhibition [6] 1.33% | RAM network inhibition [7] 7.78%

CC1=Nc2ccc(C)cc2N(Cc2ccccc2)C(=O)C1
inactive: growth inhibition [1] -10.2% | growth inhibition [2] -5.19% | viability increase [3] 0.47% | viability [4] 101% | viability [5] 93.8% | inhibition [6] 0.545% | RAM network inhibition [7] 2.83%

CC(CCc1ccccc1)NC(=O)C1CCN(c2nnc(-n3cccc3)s2)CC1 (configuration not stated)
inactive: growth inhibition [1] -2.63% | growth inhibition [2] -7.45% | viability increase [3] -0.45% | viability [4] 95.9% | viability [5] 88.5% | inhibition [6] 4.55% | RAM network inhibition [7] 4.94%

Cc1c(-n2cc(C(=O)O)c(=O)c3cc(F)c(N4CCCC4)c(F)c32)c(=O)n(-c2ccccc2)n1C
inactive: growth inhibition [1] -5.81% | growth inhibition [2] -11.4% | viability increase [3] -2.19% | viability [4] 98.8% | viability [5] 87.8% | inhibition [6] 2.6% | RAM network inhibition [7] 5.65%

Cc1ccc(C)c(N2CCN(CC(=O)Nc3ccc4[nH]c(=O)[nH]c4c3)CC2)c1
inactive: growth inhibition [1] -13.7% | growth inhibition [2] -14.9% | viability increase [3] -5.54% | viability [4] 92.9% | viability [5] 89.1% | inhibition [6] 0.03% | RAM network inhibition [7] 1.87%

CC(Oc1ccc(Cl)cc1Cl)c1nc(-c2ccccn2)no1 (configuration not stated)
inactive: growth inhibition [1] -3.06% | growth inhibition [2] 5.3% | viability increase [3] 1.23% | viability [4] 99.1% | viability [5] 87.7% | inhibition [6] 0.375% | RAM network inhibition [7] 2.34%

C1CCC(Nc2nnnn2C2CCCCC2)CC1
inactive: growth inhibition [1] -16.8% | growth inhibition [2] -16.1% | viability increase [3] -2.17% | viability [4] 90.4% | viability [5] 92.5% | inhibition [6] 1.41% | RAM network inhibition [7] 3.33%

Cc1ccc(N2C(=O)CC(N3CCN(C4CCc5ccccc5C4)CC3)C2=O)cc1 (configuration not stated)
inactive: growth inhibition [1] -2.06% | growth inhibition [2] 1.44% | viability increase [3] -2.69% | viability [4] 102% | viability [5] 98.2% | inhibition [6] 0.215% | RAM network inhibition [7] 6.5%

CCOC(=O)c1c(C)n(C)c2ccc(OCC(O)CN3CCC(C)CC3)cc12 (configuration not stated)
inactive: growth inhibition [1] -1.52% | growth inhibition [2] 4.4% | viability increase [3] -5.47% | viability [4] 70.2% | viability [5] 75.8% | inhibition [6] 0.415% | RAM network inhibition [7] -0.57%

COc1ccc(-n2nnc3c(=O)n(CC(=O)OCc4ccccc4)cnc32)cc1
inactive: growth inhibition [1] 0.92% | growth inhibition [2] 1.45% | viability increase [3] -1.76% | viability [4] 98.7% | viability [5] 99.9% | inhibition [6] 1.19% | RAM network inhibition [7] 6.18%

Cn1ccnc1SCc1cn2cc(Br)ccc2n1
inactive: growth inhibition [1] 2.79% | growth inhibition [2] 22.2% | viability increase [3] -3.12% | viability [4] 91.8% | viability [5] 84.7% | inhibition [6] 1.51% | RAM network inhibition [7] 4.08%

CC(C)c1nnc(NC(=O)CCN2C(=O)c3ccccc3C2=O)s1
inactive: growth inhibition [1] -11.7% | growth inhibition [2] -0.03% | viability increase [3] 0.32% | viability [4] 104% | viability [5] 106% | inhibition [6] 3.73% | RAM network inhibition [7] 5.82%

CCCc1ncc(C(O)c2cccc(OC)c2OC)n1C (configuration not stated)
inactive: growth inhibition [1] -11% | growth inhibition [2] -23% | viability increase [3] -2.63% | viability [4] 95.9% | viability [5] 94.4% | inhibition [6] 0.71% | RAM network inhibition [7] 1.45%
